Assay results reported in ChEMBL document CHEMBL1147861, “SAR studies on a novel series of human cytomegalovirus primase inhibitors” (Bioorg Med Chem Lett, 2007).

tested on: not listed separately; assay: Cytotoxicity against HFF cells by alamar blue assay; type: cell-based; settings: human
Summary of the method: (§1)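 Cells seeded and exposed to a range of compound concentrations; Alamar blue added at 0, 24, 48 and 72 h, fluorescence read after further 3 h incubation. IC50 = concentration inhibiting cell growth by 50%.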

Row | Structure (SMILES) | CC50
1 | Cc1nc(N[C@@H]2COC[C@@H]2C)nc(-n2ccnc2C)c1[N+](=O)[O-].Cl | 100000 nM
2 | Nc1nc2c(ncn2COC(CO)CO)c(=O)[nH]1 [GANCICLOVIR] | > 100000 nM
3 | Nc1ccn(C[C@@H](CO)OCP(=O)(O)O)c(=O)n1.O.O [CIDOFOVIR] | 100000 nM

tested on: not listed separately; assay: Cytotoxicity against human bone marrow cells assessed as inhibition of CFU-GM formation after 15 days; type: cell-based, Bone marrow cell; settings: not given
Summary of the method: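 Human bone marrow cells washed in IMDM–2% FBS, viable nucleated/mononuclear cells counted, adjusted to 10⁶ cells/mL, drug added, diluted 1:10 in methylcellulose medium and plated. After 15 days at 37 °C, humid 5% CO₂, CFU-GM colonies counted microscopically; IC50 = concentration halving colony formation.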

Row | Structure (SMILES) | CC50 at 360 h
4 | Cc1nc(N[C@@H]2COC[C@@H]2C)nc(-n2ccnc2C)c1[N+](=O)[O-].Cl | 50000 nM
5 | Nc1nc2c(ncn2COC(CO)CO)c(=O)[nH]1 [GANCICLOVIR] | 30000 nM
6 | Nc1ccn(C[C@@H](CO)OCP(=O)(O)O)c(=O)n1.O.O [CIDOFOVIR] | 6000 nM

tested on: Human betaherpesvirus 5; assay: Antiviral activity against HCMV infected HFF cells after 5 to 7 days by viral yield assay; type: functional; settings: not given
Summary of the method: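 rCMVLUC-infected HFF cells incubated 5–7 days with varying drug concentrations; viral yield determined by immunofluorescence using human anti-HCMV antiserum.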

Row | Structure (SMILES) | EC99.9
7 | Cc1nc(N[C@@H]2COC[C@@H]2C)nc(-n2ccnc2C)c1[N+](=O)[O-].Cl | 0.4 µM
8 | Nc1nc2c(ncn2COC(CO)CO)c(=O)[nH]1 [GANCICLOVIR] | 5 µM
9 | Nc1ccn(C[C@@H](CO)OCP(=O)(O)O)c(=O)n1.O.O [CIDOFOVIR] | 0.9 µM

tested on: not listed separately; assay: Oral bioavailability in rat; type: ADME, organism-based; settings: in vivo

Row | Structure (SMILES) | bioavailability
10 | Cc1nc(N[C@H]2CCOC[C@@H]2C)nc(-n2ccnc2C)c1[N+](=O)[O-] | 57%
11 | Cc1nc(N[C@@H]2COC[C@@H]2C)nc(-n2ccnc2C)c1[N+](=O)[O-].Cl | 21%

tested on: not listed separately; assay: Bioavailability in rat at 2 mg/kg, po; type: ADME, organism-based; settings: in vivo

Row | Structure (SMILES) | bioavailability
12 | Cc1nc(N)nc(-n2ccnc2C)c1[N+](=O)[O-] | 59%

tested on: not listed separately; assay: Cytotoxicity against human Jurkat cells by alamar blue assay; type: cell-based; settings: not given; summary of the method: as §1

Row | Structure (SMILES) | CC50
13 | Cc1nc(N[C@@H]2COC[C@@H]2C)nc(-n2ccnc2C)c1[N+](=O)[O-].Cl | 50000 nM
14 | Nc1nc2c(ncn2COC(CO)CO)c(=O)[nH]1 [GANCICLOVIR] | > 100000 nM
15 | Nc1ccn(C[C@@H](CO)OCP(=O)(O)O)c(=O)n1.O.O [CIDOFOVIR] | 100000 nM

tested on: Human betaherpesvirus 5; assay: Antiviral activity against HCMV infected HFF cells after 5 days by dot blot assay; type: functional, organism-based; settings: Human betaherpesvirus 5, HFF, 120 h
Summary of the method: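 HFF fibroblasts infected with luciferase-expressing recombinant CMV (rCMVLUC), then cultured 5 days across a range of drug concentrations. Viral DNA harvested, immobilized on membrane, hybridized with radiolabeled CMV-specific probe. IC50 = concentration giving 50% reduction of membrane-bound radioactivity relative to vehicle-only infected cells.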

Row | Structure (SMILES) | IC50
16 | Cc1nc(NC2CCSC2)nc(-n2ccnc2C)c1[N+](=O)[O-] (stereo not given) | 250 nM
17 | Cc1nc(NC2CCCCC2C)nc(-n2ccnc2C)c1[N+](=O)[O-] (stereo not given) | 80 nM
18 | Cc1nc(N[C@H]2CCCC[C@H]2C)nc(-n2ccnc2C)c1[N+](=O)[O-] | 700 nM
19 | Cc1nc(NCc2ccc(C(F)(F)F)cc2)nc(-n2ccnc2C)c1[N+](=O)[O-] | 200 nM
20 | Cc1nc(N[C@H]2CCCC[C@@H]2C)nc(-n2ccnc2C)c1[N+](=O)[O-] | 100 nM
21 | Cc1nc(NC2CCCC2C)nc(-n2ccnc2C)c1[N+](=O)[O-] (stereo not given) | 500 nM
22 | Cc1nc(NC2CCSCC2)nc(-n2ccnc2C)c1[N+](=O)[O-] | 400 nM
23 | Cc1nc(N[C@H]2CCOC[C@@H]2C)nc(-n2ccnc2C)c1[N+](=O)[O-] | 130 nM
24 | CCSCCNc1nc(C)c([N+](=O)[O-])c(-n2ccnc2C)n1 | 200 nM
25 | Cc1nc(N[C@H]2CCS(=O)(=O)[C@@H]2C)nc(-n2ccnc2C)c1[N+](=O)[O-] | 2000 nM
26 | Cc1nc(NC2CCCOC2C)nc(-n2ccnc2C)c1[N+](=O)[O-] (stereo not given) | 700 nM
27 | Cc1nc(NCc2ccccn2)nc(-n2ccnc2C)c1[N+](=O)[O-] | 500 nM
28 | Cc1nc(NCc2ccccc2OC(F)(F)F)nc(-n2ccnc2C)c1[N+](=O)[O-] | 200 nM
29 | Cc1ccccc1CNc1nc(C)c([N+](=O)[O-])c(-n2ccnc2C)n1 | 200 nM
30 | Cc1nc(NC2CCCC2)nc(-n2ccnc2C)c1[N+](=O)[O-] | 600 nM
31 | Cc1nc(NCc2cccc(F)c2)nc(-n2ccnc2C)c1[N+](=O)[O-] | 250 nM
32 | Cc1nc(NCc2ccc(F)cc2)nc(-n2ccnc2C)c1[N+](=O)[O-] | 150 nM
33 | Cc1nc(N[C@@H]2CCO[C@H]2C)nc(-n2ccnc2C)c1[N+](=O)[O-] | 600 nM
34 | Cc1nc(NCc2cccnc2)nc(-n2ccnc2C)c1[N+](=O)[O-] | 800 nM
35 | Cc1nc(NC2CCC(C)C2)nc(-n2ccnc2C)c1[N+](=O)[O-] (stereo not given) | 100 nM
36 | Cc1nc(NC2CCC(C)CC2)nc(-n2ccnc2C)c1[N+](=O)[O-] (stereo not given) | 200 nM

Row | Structure (SMILES) | IC50
37 | Cc1nc(NCc2ccc(C(F)(F)F)cc2F)nc(-n2ccnc2C)c1[N+](=O)[O-] | 200 nM
38 | Cc1nc(NC(C)CC(C)C)nc(-n2ccnc2C)c1[N+](=O)[O-] (stereo not given) | 130 nM
39 | COCC(C)Nc1nc(C)c([N+](=O)[O-])c(-n2ccnc2C)n1 (stereo not given) | 900 nM
40 | Cc1nc(N[C@H]2COC[C@H]2C)nc(-n2ccnc2C)c1[N+](=O)[O-] | 200 nM
41 | COc1cccc(CNc2nc(C)c([N+](=O)[O-])c(-n3ccnc3C)n2)c1 | 300 nM
42 | Cc1nc(NCc2cccc(OC(F)(F)F)c2)nc(-n2ccnc2C)c1[N+](=O)[O-] | 300 nM
43 | Cc1nc(NCCC(C)C)nc(-n2ccnc2C)c1[N+](=O)[O-] | 300 nM
44 | CC[C@H]1CCCC[C@@H]1Nc1nc(C)c([N+](=O)[O-])c(-n2ccnc2C)n1 | 90 nM
45 | Cc1nc(NCC2OCCC2C)nc(-n2ccnc2C)c1[N+](=O)[O-] (stereo not given) | 300 nM
46 | Cc1nc(NC(C)CCC(C)C)nc(-n2ccnc2C)c1[N+](=O)[O-] (stereo not given) | 2300 nM
47 | Cc1nc(NCc2ccc(F)c(F)c2)nc(-n2ccnc2C)c1[N+](=O)[O-] | 400 nM
48 | Cc1nc(NCc2ccc(F)cc2Cl)nc(-n2ccnc2C)c1[N+](=O)[O-] | 250 nM
49 | Cc1nc(NCC2CCCCO2)nc(-n2ccnc2C)c1[N+](=O)[O-] (stereo not given) | 4000 nM
50 | Cc1nc(NC2CCC[C@@H](C)C2)nc(-n2ccnc2C)c1[N+](=O)[O-] (stereo not given in full) | 150 nM
51 | Cc1ccc(CNc2nc(C)c([N+](=O)[O-])c(-n3ccnc3C)n2)cc1 | 1600 nM
52 | Nc1nc2c(ncn2COC(CO)CO)c(=O)[nH]1 [GANCICLOVIR] | 1000 nM
53 | Cc1nc(NC2CCC[C@H](C)C2)nc(-n2ccnc2C)c1[N+](=O)[O-] (stereo not given in full) | 150 nM
54 | CCS(=O)(=O)CCNc1nc(C)c([N+](=O)[O-])c(-n2ccnc2C)n1 | 1300 nM
55 | Cc1nc(NCC2CCCO2)nc(-n2ccnc2C)c1[N+](=O)[O-] (stereo not given) | 1000 nM
56 | Cc1nc(NC(C)CCc2ccccc2)nc(-n2ccnc2C)c1[N+](=O)[O-] (stereo not given) | 350 nM
57 | Cc1nc(N)nc(-n2ccnc2C)c1[N+](=O)[O-] | 2000 nM

Row | Structure (SMILES) | IC50
58 | Cc1nc(NC[C@@H]2OCCC[C@H]2C)nc(-n2ccnc2C)c1[N+](=O)[O-] | 400 nM
59 | Cc1nc(NCc2cc(C(F)(F)F)cc(C(F)(F)F)c2)nc(-n2ccnc2C)c1[N+](=O)[O-] | 15000 nM
60 | Cc1nc(NCc2ccc(Cl)cc2)nc(-n2ccnc2C)c1[N+](=O)[O-] | 300 nM
61 | CCNc1nc(C)c([N+](=O)[O-])c(-n2ccnc2C)n1 | 1000 nM
62 | Nc1ccn(C[C@@H](CO)OCP(=O)(O)O)c(=O)n1.O.O [CIDOFOVIR] | 350 nM
63 | CC[C@@H]1CC=CC[C@@H]1Nc1nc(C)c([N+](=O)[O-])c(-n2ccnc2C)n1 | 100 nM
64 | Cc1nc(NCc2ccc(Cl)c(Cl)c2)nc(-n2ccnc2C)c1[N+](=O)[O-] | 200 nM
65 | Cc1nc(NC2CCCCC2)nc(-n2ccnc2C)c1[N+](=O)[O-] | 200 nM
66 | Cc1nc(N[C@@H]2COC[C@@H]2C)nc(-n2ccnc2C)c1[N+](=O)[O-] | 150 nM
67 | CCC(C)Nc1nc(C)c([N+](=O)[O-])c(-n2ccnc2C)n1 (stereo not given) | 500 nM
68 | Cc1nc(NCc2cc(F)ccc2F)nc(-n2ccnc2C)c1[N+](=O)[O-] | 150 nM
69 | Cc1nc(NC2CCOCC2)nc(-n2ccnc2C)c1[N+](=O)[O-] | 3000 nM
70 | Cc1nc(N[C@@H]2CCO[C@@H]2C)nc(-n2ccnc2C)c1[N+](=O)[O-] | 500 nM
71 | Cc1nc(N[C@H]2CC=CC[C@@H]2C)nc(-n2ccnc2C)c1[N+](=O)[O-] | 300 nM
72 | Cc1nc(NC2CCS(=O)(=O)CC2)nc(-n2ccnc2C)c1[N+](=O)[O-] | > 5000 nM
73 | COCCCNc1nc(C)c([N+](=O)[O-])c(-n2ccnc2C)n1 | 2300 nM
74 | Cc1nc(NCc2cccc(Cl)c2Cl)nc(-n2ccnc2C)c1[N+](=O)[O-] | 200 nM
75 | Cc1nc(N[C@H]2CC=CC[C@H]2C)nc(-n2ccnc2C)c1[N+](=O)[O-] | 1500 nM
76 | Cc1nc(NCC2CCCCC2)nc(-n2ccnc2C)c1[N+](=O)[O-] | 120 nM
77 | Cc1cccc(CNc2nc(C)c([N+](=O)[O-])c(-n3ccnc3C)n2)c1 | 500 nM

same assay, conditions: hff

Row | Structure (SMILES) | IC50
78 | Cc1nc(N[C@@H]2COC[C@@H]2C)nc(-n2ccnc2C)c1[N+](=O)[O-].Cl | 130 nM

tested on: not listed separately; assay: Clearance in rat; type: ADME, organism-based; settings: in vivo

Row | Structure (SMILES) | clearance
79 | Cc1nc(N[C@H]2CCOC[C@@H]2C)nc(-n2ccnc2C)c1[N+](=O)[O-] | 36.7 mL/min/kg
80 | Cc1nc(N[C@@H]2COC[C@@H]2C)nc(-n2ccnc2C)c1[N+](=O)[O-].Cl | 23.3 mL/min/kg
